Measured values from different studies.
Lines come from different studies, so protocols differ.
Organism: Mycolicibacterium smegmatis
Observed: microbial growth

Compound	test	test system	setting	MIC
CC[C@@H](CO)NCCN[C@@H](CC)CO	resazurin	ATCC607	72 h	0.39 µg/mL
CNC(=O)c1cc(Oc2ccc(NC(=O)Nc3ccc(Cl)c(C(F)(F)F)c3)cc2)ccn1	–	MC2155	–	50 µM
O=C(Nc1ncc([N+](=O)[O-])s1)c1ccccn1	agar dilution	MC^2155	–	100 µM
CO[C@H]1/C=C/O[C@@]2(C)Oc3c(C)c(O)c4c(O)c(c(/C=N/N5CCN(C)CC5)c(O)c4c3C2=O)NC(=O)/C(C)=C\C=C\[C@H](C)[C@H](O)[C@@H](C)[C@@H](O)[C@@H](C)[C@H](OC(C)=O)[C@@H]1C	broth dilution	–	–	162 µM
NNC(=O)c1ccncc1	broth dilution	ATCC607	–	> 200 µg/mL
CC1(C)S[C@@H]2[C@H](NC(=O)[C@H](N)c3ccccc3)C(=O)N2[C@H]1C(=O)O	resazurin	MC^2155	24 h	50 µg/mL
CC(C)=CCC/C(C)=C/C[N+](C)(C)CCOC1C2CC3CC(C2)CC1C3.[I-] (stereo not drawn)	–	–	–	12 µg/mL
CN[C@H](CC(C)C)C(=O)N[C@H]1C(=O)N[C@@H](CC(N)=O)C(=O)N[C@H]2C(=O)N[C@H]3C(=O)N[C@H](C(=O)N[C@H](C(=O)O)c4cc(O)cc(O)c4-c4cc3ccc4O)[C@H](O)c3ccc(c(Cl)c3)Oc3cc2cc(c3O[C@@H]2O[C@H](CO)[C@@H](O)[C@H](O)[C@H]2O[C@H]2C[C@](C)(N)[C@H](O)[C@H](C)O2)Oc2ccc(cc2Cl)[C@H]1O	resazurin	ATCC607	72 h	3.12 µg/mL
O=C(Nc1ccccc1)Nc1ncc([N+](=O)[O-])s1	agar dilution	MC^2155	–	> 100 µM
COc1nc2ccc(Br)cc2cc1[C@@H](c1ccccc1)[C@@](O)(CCN(C)C)c1cccc2ccccc12	–	–	–	0.03 µg/mL
NNC(=O)c1ccncc1	agar dilution	–	–	12.5 µg/mL
CC(C)CC=CC=CC(=O)NC(CC(N)=O)C(=O)NC1C(=O)NC(c2ccc(O)cc2)C(=O)NC(CCCN)C(=O)NC(C(C)O)C(=O)NC(c2ccc(O)cc2)C(=O)NC(c2ccc(O)cc2)C(=O)NC(C(C)O)C(=O)NC(Cc2ccccc2)C(=O)NC(CCCN)C(=O)NC(c2ccc(OC3OC(CO)C(O)C(O)C3OC3OC(CO)C(O)C(O)C3O)cc2)C(=O)NC(C(C)O)C(=O)NC(c2ccc(O)cc2)C(=O)NCC(=O)NC(CC(C)C)C(=O)NC(C)C(=O)NC(c2ccc(O)c(Cl)c2)C(=O)OC1C(N)=O (stereo not drawn)	resazurin	ATCC607	72 h	3.25 µg/mL
CC(C)=CCC/C(C)=C/CNCCOc1ccccc1	–	–	–	12 µg/mL
C/C(=N\NC(=N)N)c1cccc(/C(C)=N/NC(=N)N)c1	–	MC2155	–	15.6 to 31.3 µM
CC(C)=CCC/C(C)=C/COCC(=O)NC1C2CC3CC(C2)CC1C3 (stereo not drawn)	–	–	–	25 µg/mL
COC1C(C(OC2OC(C(=O)NC3CCCCNC3=O)=CC(O)C2O)C(N)=O)OC(n2ccc(=O)[nH]c2=O)C1OC (stereo not drawn)	broth dilution	ATCC607	–	> 200 µg/mL
CC(C)=CCC/C(C)=C/CNCCNC1C2CC3CC(C2)CC1C3 (stereo not drawn)	–	–	–	3.1 µg/mL
CNC(C)C1CCC(N)C(OC2C(N)CC(N)C(OC3OCC(C)(O)C(NC)C3O)C2O)O1 (stereo not drawn)	broth dilution	–	72 h	1 µg/mL
